Bioassay records from PubChem.
Sampled rows, rich in hits. Any-hit rate of the full collection: about 1.5%.
Cneo AK release = Cryptococcus neoformans cell lysis inducers, primary screen, AK release luminescence, single concentration. C. neoformans lysis, adenylate kinase release luminescence, 4 h; normalised: neutral wells 0, clomiphene wells 100. lysis activity, % at 15 µM. 360,000 tested, 0.2% active. AID 651654, 2012;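 active = mean lysis activity across replicates of at least 80%, whatever share of replicates individually reach that level; inactive = mean lysis activity below 80%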
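Test system: log-phase Cryptococcus neoformans yeast cells. Input: 5 × 10^6 yeast cells/mL. Medium: fresh YPD growth medium. Doses: single dose. Incubation: static 4 h at 37 °C with compound, 1 h detection. Measured by: luminescent adenylate kinase detection reagent. Read-out: signal increase indicating cell lysis. Benchmarks: Clomiphene.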
MITF TRPM1 HTS = activators of MITF-driven TRPM1 promoter reporter, primary screen, cell-based, SK-MEL-5, luciferase, single point; SK-MEL-5 TRPM1-promoter luciferase, 24 h; % of positive control, neutral wells = 0; activation, % at 12.5 µM; 300,000 tested, 0.75% active;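 active = mean activation of at least 80% with every replicate also reaching 80%; inconclusive = mean reaches 80% but some replicate falls short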
PGC1a acetyl inh = inhibitors of PGC1a acetylation signal, primary screen, cell-based, U2OS, AlphaScreen, inhibitor mode; AlphaScreen anti-acetyl-lysine; with virally co-expressed GCN5 acetyltransferase; inhibition, % at 15.6 µM; 350,000 tested, 0.17% active; AID 651687, 2012;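 active = every replicate shows inhibition of at least 40%; inconclusive = mean inhibition at least 40% but some replicate below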
Wnt act = Wnt/beta-catenin pathway activators, primary screen, cell-based, plate reader, single point | Wnt/beta-catenin reporter cell assay, activator | activation, % at 9.35 µM | 300,000 tested, 1.2% active | AID 743398, 2014; in the data active = activation above about 30%, passing the limit was not always enough; inconclusive = no clear call, values can overlap the other calls
Numbers stand for hits; - = inactive; ? = inconclusive; . = not tested or not shown.

SMILES	Cneo AK release	MITF TRPM1 HTS	PGC1a acetyl inh	Wnt act
COc1ccc(NC(=O)Nc2ccc3c(c2)C(=O)N([C@H](C)CO)C[C@H](C)[C@H](CN(C)S(=O)(=O)c2cccs2)O3)cc1	-	.	-	.
Clc1ccc(-n2ncc3c(NCc4ccco4)ncnc32)cc1	-	.	-	59.9
CC(=O)NCC1(O)CCCC(C)C1 (configuration not stated)	.	-	-	41
C[C@H]1CN([C@@H](C)CO)C(=O)CCCn2cc(nn2)CO[C@@H]1CN(C)Cc1ccc(C(F)(F)F)cc1	82	.	-	.
C[C@H]1CN([C@@H](C)CO)S(=O)(=O)c2ccc(C#Cc3ccccc3F)cc2O[C@H]1CN(C)C(=O)c1ccc2c(c1)OCO2	-	.	-	.
CC(C)(C)NC(=O)c1ccccc1NC(=O)C1CCCO1 (configuration not stated)	.	-	.	-
CC(=O)N1CC2(C1)[C@H](c1ccc(-c3cccc(F)c3)cc1)[C@@H](CO)N2CC1CCOCC1	.	.	-	.
CC1Oc2ccccc2C(=O)N(CC(=O)c2ccc3c(c2)OCCO3)C1=O (configuration not stated)	.	-	-	-
Cc1cnc(C(=O)Nc2ccc(C)c(S(=O)(=O)N(C)C)c2)cn1	-	-	-	-
N#Cc1ccc(C=NN2CCCCCC2)cc1	.	-	-	47.6
O=C(N/N=C/c1cc(Br)c(Br)o1)c1ccc2c(c1)OCCO2	-	.	-	37
COc1ccc(NC(=O)c2coc3ccccc23)cc1OC	-	112	-	.
c1ccc(-c2nc3ccccn3c2-c2ccccc2)cc1	.	-	.	42.6
Cc1ccc(SC(c2ccccc2)C(Cn2cncn2)C(=O)c2ccccc2)cc1 (configuration not stated)	-	-	-	.
O=c1[nH]c(-c2ccc(-c3cccc(Cl)c3)o2)nc2ccccc12	-	104	-	?
Cc1ccc(S(=O)(=O)Nc2ccc3c(c2)C(=O)N([C@@H](C)CO)C[C@@H](C)[C@H](CN(C)C(=O)Nc2ccccc2)O3)cc1	-	.	-	.
COc1ccc(-c2cc3nc4ccccc4n3c(N)c2C#N)cc1	.	113.7	-	-
CC(=O)c1sc(NC(=O)c2ccccc2F)nc1-c1ccccc1	.	87.6	-	-
C=CC(=O)N1C/C(=C/c2ccccc2)C(=O)/C(=C\c2ccccc2)C1	.	-	73	-
C/C(NC(=O)c1cccc(F)c1)=C1/C(=O)C[C@@H]2[C@H]1C2(C)C	.	109.4	-	.
CCOC(=O)C(CNc1ccc(OCc2ccccc2)cc1)NC(=O)c1ccccc1 (configuration not stated)	.	.	.	44
C[C@@H]1CN([C@@H](C)CO)C(=O)c2cc(Br)cnc2O[C@H]1CN(C)CC1CCCC1	-	.	-	.
C[C@@H]1CN([C@H](C)CO)C(=O)Cc2cc(NC(=O)CCCCCC(=O)Nc3ccccc3N)ccc2O[C@H]1CN(C)C(=O)Nc1ccccc1	105	.	-	.
C[C@H]1CN([C@@H](C)CO)S(=O)(=O)c2ccc(-c3ccccc3)cc2O[C@@H]1CN(C)C(=O)C1CCCCC1	-	.	-	.
Oc1cccc(-c2nc3ccc4ccccc4c3c3c2CCC3)c1	.	92.5	-	.
SMILES	Cneo AK release	MITF TRPM1 HTS	PGC1a acetyl inh	Wnt act
Cc1noc(C)c1S(=O)(=O)Nc1ccc2c(c1)C(=O)N([C@@H](C)CO)C[C@@H](C)[C@H](CN(C)C)OCCCC[C@@H](C)O2	-	.	-	.
CC(=O)c1sc(NC(=O)c2ccco2)nc1-c1ccccc1	-	-	-	.
COc1ccc(OCC(=O)N/N=C2\CCc3ccccc32)cc1	-	-	-	.
COc1ccccc1N1CCN(/N=C/c2cccc(Cl)c2)CC1	-	.	.	42
CCOC(=O)c1cc(-c2ccccc2C)nn1Cc1cc(C)no1	-	-	-	-
O=C(CCCCn1c(=O)[nH]c2ccsc2c1=O)NCCc1ccccc1	-	-	-	37
Cc1ccc(C)c(S(=O)(=O)N(C(=O)c2ccncc2)c2ccc(OC(=O)c3ccncc3)cc2)c1	.	-	44.1	47.7
COc1ccc(N=C2S/C(=C\c3ccc(N4CCOCC4)o3)C(=O)N2CCc2c[nH]c3ccccc23)cc1	-	-	62	.
CN1C(=O)c2cc(NS(=O)(=O)c3ccc(Cl)cc3)ccc2OC[C@H]2O[C@H](CC(=O)O)CC[C@H]21	-	.	-	.
COc1ccc(Nc2nc(-c3c[nH]c4ccccc34)cs2)cc1	.	-	.	40
Cc1sc(NC(=O)c2ccco2)nc1-c1ccccc1	.	96.4	-	.
O=c1[nH]c2ccc(NCc3ccc(OCc4ccccc4Cl)cc3)cc2[nH]1	-	82.6	-	-
COc1ccc(NC(=O)/C(=C/c2ccc(OC(C)=O)c(OC)c2)NC(C)=O)cc1	.	-	.	-
CC(=O)Nc1nonc1NC(=O)c1ccc(C(C)(C)C)cc1	-	.	-	55
O=C(N/N=C/c1ccccc1)c1ccc(NC(=O)c2ccc(F)cc2)cc1	-	-	.	-
O=C(C[C@H]1CC[C@H]2NC[C@H](O)COC[C@@H]2O1)NC1Cc2ccccc2C1	-	.	-	.
Cc1ccc(CNC(=O)c2cc(-c3ccccc3)nn2Cc2cc(C)no2)cc1	-	125	.	-
CCNC(=O)Nc1ccc2c(c1)C(=O)N(C)[C@H]1CC[C@H](CC(=O)N[C@@H](C)c3ccccc3)O[C@H]1CO2	90.6	.	.	.
CN(C)/C=C(/C(=O)c1ccccc1Cl)S(=O)(=O)c1ccccc1	-	.	.	.
CC(=O)Nc1ccc(/C=C/c2nc3ccccc3o2)cc1	-	-	-	52
CCOC(=O)C1CCN(C(=O)CN2C(=O)NC3(CCCCC3)C2=O)CC1	-	-	-	43.3
CCC(=O)N(C)C[C@H]1Oc2cc(-c3ccncc3)ccc2S(=O)(=O)N([C@H](C)CO)C[C@@H]1C	-	.	-	.
N#C[C@H]1[C@H](c2ccccc2C2=CCCCC2)[C@@H](CO)N1C(=O)Cc1ccncc1	.	.	-	.
C[C@H]1CN([C@@H](C)CO)S(=O)(=O)c2ccc(C#CC3CC3)cc2O[C@@H]1CN(C)Cc1cncnc1	.	.	-	.
CC(Cc1ccco1)NC(=O)c1ccc(C(F)(F)F)cc1 (configuration not stated)	-	128	-	-
SMILES	Cneo AK release	MITF TRPM1 HTS	PGC1a acetyl inh	Wnt act
C/C(NC(=O)c1ccccc1F)=C1\C(=O)C[C@@H]2[C@H]1C2(C)C	-	.	-	-
O=C(c1cc2ccccc2o1)c1cccs1	-	.	-	58
CCCCN(C)C(=O)c1cc2cc3ccc(OC)cc3nc2o1	-	-	-	-
Cc1[nH]n(-c2ccccc2)c(=O)c1N=Nc1ccc2c(c1)OCCO2	.	-	-	35
CCC(=O)N(C)C[C@H]1Oc2cc(C#CC(C)(C)O)ccc2S(=O)(=O)N([C@@H](C)CO)C[C@H]1C	-	.	-	.
Cc1cc(C)c2nc(N3CCN(C(=O)c4ccco4)CC3)sc2c1	-	91	-	-
O=C1C2C3C=CC(C3=C3CCCCC3)C2C(=O)N1c1ccccc1 (configuration not stated)	-	-	-	-
Brc1ccc(-c2cn3ccccc3n2)cc1	-	-	-	49.1
N/C(=N\OC(=O)c1cc(Cl)ccc1Cl)c1ccncc1	.	-	.	-
Cc1ccc2c(c1)sc1nc(=O)n(-c3cccc(Cl)c3)c(=O)n12	-	102.6	-	.
CO[C@@H]1CN(C)C(=O)c2ccc(NC(=O)C3CC3)cc2OC[C@@H](C)N(Cc2cccc(F)c2)C[C@H]1C	.	.	-	.
COCCNc1nc(C)cc(-c2cc(C(=O)Nc3ccccc3)on2)n1	-	-	-	.
Cc1cccc(-c2noc(Cc3ccc(Cl)cc3)n2)c1	-	-	-	-
